# Results as given in PMC12749539 (Scientific Reports, 2025).
# pEC50: −log10 of the molar value.
# Key:
# ZIKV = conditions: read-out: previously reported EC50; anti-ZIKV; cited from earlier work
# [1] = CC50 cytotoxicity in uninfected Vero cells; assay type: cell-based; conditions: African green monkey
# In short: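 Vero CCL-81 cells in DMEM with 10% FBS were seeded at 1.2 × 10⁶ cells per plate one day ahead. Uninfected monolayers were exposed to serial dilutions of test compound in DMEM (50–0.2 µM) for 6 days at 37 °C and 5% CO2. Viability was read by crystal violet staining. CC50 came from four-parameter logistic nonlinear regression of triplicate data, with 95% CIs from log-transformed estimates.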
# [2] = system: Zika virus (ZIKV) MR766 strain; experiment: EC50 dose-response in ZIKV-infected Vero cells; assay type: cell-based; conditions: CC50/EC50, Vero cells
# In short: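 Vero CCL-81 monolayers were seeded at 1.2 × 10⁶ cells per plate one day before. Serial dilutions of test compound in DMEM (methods: 50–0.2 µM; legend: 0.2–100 µM) were added together with ZIKV MR766 at 100 TCID50/mL. Plates were held 6 days at 37 °C and 5% CO2, with virus and cell controls. Crystal violet read viability. EC50 came from four-parameter logistic fit of triplicate data. SI = CC50/EC50.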
SMILES,pEC50 (ZIKV),CC50 at 6 days [1] [µM],selectivity index (SI) [2]
COC1=C[C@]23CCCN2CCc2cc4c(cc2[C@@H]3[C@@H]1O)OCO4 [Cephalotaxine],4.40,,
CCCCC(CC)COC(=O)CC(C(=O)OCC(CC)CCCC)S(=O)(=O)O (stereo not drawn) [Docusate Sodium],,8.19,3.49
